# Test results reported in article PMC5992617 (ACS chemical biology, 2017).
# Read-outs that look alike come from different tables or passages of the source. Where no end group is shown, it is not given here. FAM = fluorescein amidite
# T1: C-terminal domain from human Rev1 (Rev1-CT) (human, UniProt Q9UBZ9 1158-1251)
# T1 sequence (looked up): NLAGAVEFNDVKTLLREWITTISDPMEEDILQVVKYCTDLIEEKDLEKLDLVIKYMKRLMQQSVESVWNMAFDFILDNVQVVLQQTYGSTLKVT
# B1: unlabeled Polκ-RIR (peptide, UniProt Q9UBT6 560-575, looked up)
# peptide: EMSHKKSFFDKKRSER
# B2: human Polκ-RIR peptide (residues 560-575) modified with an N-terminal fluorescein amidite label (FAM-Polκ-RIR) (peptide, UniProt Q9UBT6 560-575, looked up)
# peptide: {FAM}-EMSHKKSFFDKKRSER
# How the values were obtained:
# [1] = test system: wild-type (WT) mouse embryonic fibroblasts (MEFs); experiment: Clonogenic survival assay in WT MEFs with cisplatin; format: cell-based; settings: cisplatin 0.6 μM, 4 or 5 1.5 μM, alone
# Outline: (§1)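 Wild-type or Rev1⁻/⁻ mouse embryonic fibroblasts in DMEM with 10% FBS and 1% penicillin/streptomycin at 37°C, 5% CO₂. Seeded at 600 cells/well and left overnight. […] Colonies of ≥40 cells Coomassie-counted and expressed relative to DMSO controls. Two experiments, each in triplicate.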
# [2] = test system: Rev1^−/− mouse embryonic fibroblasts (MEFs); experiment: Clonogenic survival assay in Rev1−/− MEFs with cisplatin; format: cell-based; settings: cisplatin 0.6 μM alone
# Outline: as §1
# HT1080 cells = experiment: Clonogenic survival assay in HT1080 cells with cisplatin; format: cell-based, human; settings: cisplatin 0.6 μM, 4 or 5 1.5 μM, alone
# Outline: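 HT1080 cells in RPMI 1640 with 10% FBS and 1% penicillin/streptomycin at 37°C, 5% CO₂. Seeded at 600 cells/well in 6-well plates and left overnight. […] Fixed in methanol/acetic acid and Coomassie-stained. Colonies of ≥40 cells counted relative to DMSO controls; Student t-test.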
# [3] = test system: HPRT gene mutation frequency in HT1080 cells; experiment: HPRT mutagenesis assay in HT1080 cells; format: cell-based, human; settings: cisplatin alone 0.6 μM
# [4] = target: T1, C-terminal domain from human Rev1 …; experiment: fluorescence polarisation
# [5] = target: T1, C-terminal domain from human Rev1 …; experiment: fluorescence polarisation; remark: listed apart in the source
# [6] = target: T1, C-terminal domain from human Rev1 …; experiment: SEC
molecule,measurement,setting,value
N.N.[Cl][Pt][Cl] [cisplatin],"Clonogenic growth of WT MEFs, single agent",[1],minimal effect on clonogenic growth
same,Sensitivity of Rev1−/− MEFs to cisplatin compared with WT MEFs,[2],significantly more sensitive
same,"Colony formation of HT1080 cells, single agent",HT1080 cells,minimal effect on colony formation
same,Increase in HPRT mutations compared to non-treated cells,[3],approximately 1.9 fold
B1,IC50,[4],7.3 ± 1.4 µM
same,IC50,[5],6.6 ± 0.1 µM
B2,binding result,[6],binds
